Laboratory results reported in ChEMBL document CHEMBL1275591, “Cellular pharmacodynamics of the novel biaryloxazolidinone radezolid: studies with infected phagocytic and nonphagocytic cells, using Staphylococcus aureus, Staphylococcus epidermidis, Listeria monocytogenes, and Legionella pneumophila” (Antimicrob Agents Chemother, 2010).
In brackets after ≈: the same amount, converted by molar mass.

Experiments:
Staphylococcus aureus [1] = experiment: Antimicrobial activity against linezolid-resistant Staphylococcus aureus SA238L infected in THP1 cells assessed as log reduction in bacterial count after 24 hrs; format: functional, THP-1
Summary of the method: (§1)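 Bacteria were phagocytosed by human THP-1 macrophage-like cells, then exposed to a range of drug concentrations for a fixed time: 24 h for S. aureus, S. epidermidis and L. monocytogenes, 48 h for L. pneumophila. Change in CFU versus the initial inoculum was fitted with a sigmoidal curve to give Emin, Emax (relative maximal efficacy), EC50 and static concentration (Cs).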

[2] = tested on: Staphylococcus epidermidis; experiment: Antimicrobial activity against Staphylococcus epidermidis SA362 after 24 hrs; format: functional; conditions: SA362, 24 h
Staphylococcus aureus [3] = experiment: Antimicrobial activity against linezolid-resistant Staphylococcus aureus SA040L infected in THP1 cells after 24 hrs; format: functional, organism-based; conditions: THP-1, 24 h; summary of the method: as §1
Listeria monocytogenes [4] = experiment: Antimicrobial activity against Listeria monocytogenes infected in THP1 cells after 24 hrs; format: functional, organism-based; conditions: THP-1, 24 h; summary of the method: as §1
Staphylococcus aureus [5] = experiment: Antimicrobial activity against linezolid-susceptible Staphylococcus aureus NRS18 infected in THP1 cells after 24 hrs; format: functional, organism-based; conditions: NRS18, THP-1, 24 h; summary of the method: as §1
Staphylococcus aureus [6] = experiment: Antimicrobial activity against linezolid-susceptible Staphylococcus aureus SA040 infected in THP1 cells after 24 hrs; format: functional, organism-based; conditions: SA040, THP-1, 24 h; summary of the method: as §1
Staphylococcus aureus [7] = experiment: Antimicrobial activity against hospital acquired methicillin-resistant, vancomycin resistant Staphylococcus aureus VRS1 after 24 hrs; format: functional; conditions: VRS1, 24 h
Staphylococcus aureus [8] = experiment: Antimicrobial activity against linezolid-susceptible Staphylococcus aureus SA040 infected in THP1 cells assessed as log reduction in bacterial count after 24 hrs; format: functional, THP-1; summary of the method: as §1
Staphylococcus aureus [9] = experiment: Antimicrobial activity against linezolid-susceptible Staphylococcus aureus ATCC 33591 infected in THP1 cells after 24 hrs; format: functional, organism-based; conditions: ATCC 33591, THP-1, 24 h; summary of the method: as §1
Staphylococcus aureus [10] = experiment: Bacteriostatic activity against Staphylococcus aureus infected in THP1 cells after 24 hrs; format: functional, THP-1; summary of the method: as §1
Staphylococcus aureus [11] = experiment: Antimicrobial activity against hospital acquired methicillin-resistant Staphylococcus aureus ATCC 33591 after 24 hrs; format: functional; conditions: ATCC 33591, 24 h
Staphylococcus aureus [12] = experiment: Antimicrobial activity against linezolid-susceptible Staphylococcus aureus ATCC 25923 infected in THP1 cells assessed as log reduction in bacterial count after 24 hrs; format: functional, THP-1; summary of the method: as §1
Staphylococcus aureus [13] = experiment: Bacteriostatic activity against linezolid-susceptible Staphylococcus aureus SA238 infected in THP1 cells at pH 7.4 after 24 hrs; format: functional, THP-1
Legionella pneumophila [14] = experiment: Antimicrobial activity against Legionella pneumophila ATCC 33153 after 48 hrs; format: functional; conditions: ATCC 33153, 48 h
Staphylococcus aureus [15] = experiment: Antimicrobial activity against linezolid-susceptible Staphylococcus aureus NRS384 infected in THP1 cells after 24 hrs; format: functional, organism-based; conditions: NRS384, THP-1, 24 h; summary of the method: as §1
Staphylococcus aureus [16] = experiment: Antimicrobial activity against linezolid-susceptible Staphylococcus aureus SA238 infected in THP1 cells after 24 hrs; format: functional, organism-based; conditions: SA238, THP-1, 24 h; summary of the method: as §1
Staphylococcus aureus [17] = experiment: Bacteriostatic activity against linezolid-susceptible Staphylococcus aureus ATCC 33591 infected in THP1 cells after 24 hrs; format: functional, THP-1
Summary of the method: (§2)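 Human THP-1 myelomonocytic (macrophage-like) cells infected with S. aureus, then exposed 24 h to a range of antibiotic concentrations. CFU change was measured against the initial inoculum. A sigmoidal dose-response curve was fitted to give Emin, Emax and EC50, and the apparent static concentration (Cs) was taken from the fit.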

Staphylococcus aureus [18] = experiment: Bacteriostatic activity against linezolid-susceptible Staphylococcus aureus SA238 after 24 hrs; format: functional
Summary of the method: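 Extracellular concentration-response in Mueller-Hinton broth over 24 h. Change in CFU was fitted to a sigmoidal function, and the apparent static concentration (Cs) was derived from the fit.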

Staphylococcus aureus [19] = experiment: Antimicrobial activity against linezolid-susceptible Staphylococcus aureus NRS18 infected in THP1 cells assessed as log reduction in bacterial count after 24 hrs; format: functional, THP-1; summary of the method: as §1
Staphylococcus aureus [20] = experiment: Bacteriostatic activity against linezolid-susceptible Staphylococcus aureus NRS384 infected in THP1 cells after 24 hrs; format: functional, THP-1; summary of the method: as §2
Staphylococcus aureus [21] = experiment: Bacteriostatic activity against linezolid-susceptible Staphylococcus aureus SA238 infected in THP1 cells at pH 5.5 after 24 hrs; format: functional, THP-1
Listeria monocytogenes [22] = experiment: Bacteriostatic activity against Listeria monocytogenes EGD infected in THP1 cells after 24 hrs; format: functional, THP-1; summary of the method: as §1
Staphylococcus aureus [23] = experiment: Bacteriostatic activity against linezolid-susceptible Staphylococcus aureus ATCC 25923 infected in THP1 cells after 24 hrs; format: functional, THP-1; summary of the method: as §2
Legionella pneumophila [24] = experiment: Antimicrobial activity against Legionella pneumophila ATCC 33153 infected in THP1 cells after 48hrs; format: functional, organism-based; conditions: ATCC 33153, THP-1, 48 h; summary of the method: as §1
Staphylococcus aureus [25] = experiment: Bacteriostatic activity against linezolid-susceptible Staphylococcus aureus SA238 infected in THP1 cells after 24 hrs; format: functional, THP-1; summary of the method: as §2
Legionella pneumophila [26] = experiment: Bacteriostatic activity against Legionella pneumophila ATCC 33153 infected in THP1 cells after 48hrs; format: functional, THP-1; summary of the method: as §1
Staphylococcus aureus [27] = experiment: Antimicrobial activity against linezolid-susceptible Staphylococcus aureus NRS384 infected in THP1 cells assessed as log reduction in bacterial count after 24 hrs; format: functional, THP-1; summary of the method: as §1
Staphylococcus aureus [28] = experiment: Antimicrobial activity against linezolid-susceptible Staphylococcus aureus SA238 infected in THP-1 cells at pH 5.5 after 24 hrs; format: functional, organism-based; conditions: SA238, THP-1, 24 h
Staphylococcus aureus [29] = experiment: Bacteriostatic activity against linezolid-resistant Staphylococcus aureus SA040L infected in THP1 cells after 24 hrs; format: functional, THP-1; summary of the method: as §2
Staphylococcus aureus [30] = experiment: Bacteriostatic activity against linezolid-resistant Staphylococcus aureus SA238L infected in THP1 cells after 24 hrs; format: functional, THP-1; summary of the method: as §2
Staphylococcus aureus [31] = experiment: Antimicrobial activity against linezolid-susceptible Staphylococcus aureus SA238 after 24 hrs; format: functional, organism-based; conditions: SA238, 24 h
Staphylococcus aureus [32] = experiment: Antimicrobial activity against linezolid-susceptible Staphylococcus aureus ATCC 25923 infected in THP1 cells after 24 hrs; format: functional, organism-based; conditions: ATCC 25923, THP-1, 24 h; summary of the method: as §1
Staphylococcus aureus [33] = experiment: Antimicrobial activity against linezolid-susceptible Staphylococcus aureus SA238 infected in THP1 cells at pH 7.4 after 24 hrs; format: functional, organism-based; conditions: SA238, THP-1, 24 h
[34] = tested on: Staphylococcus epidermidis; experiment: Antimicrobial activity against Staphylococcus epidermidis infected in THP1 cells after 24 hrs; format: functional, organism-based; conditions: THP-1, 24 h; summary of the method: as §1
Staphylococcus aureus [35] = experiment: Antimicrobial activity against linezolid-resistant Staphylococcus aureus SA238L infected in THP1 cells after 24 hrs; format: functional, organism-based; conditions: THP-1, 24 h; summary of the method: as §1
Listeria monocytogenes [36] = experiment: Antimicrobial activity against Listeria monocytogenes EGD after 24 hrs; format: functional
Staphylococcus aureus [37] = experiment: Bacteriostatic activity against linezolid-susceptible Staphylococcus aureus SA040 infected in THP1 cells after 24 hrs; format: functional, THP-1; summary of the method: as §2
Staphylococcus aureus [38] = experiment: Antimicrobial activity against Staphylococcus aureus infected in THP1 cells after 24 hrs; format: functional, organism-based; conditions: THP-1, 24 h; summary of the method: as §1
Staphylococcus aureus [39] = experiment: Antimicrobial activity against Linezolid resistant hospital acquired methicillin-resistant Staphylococcus aureus SA238L after 24 hrs; format: functional
Staphylococcus aureus [40] = experiment: Antimicrobial activity against hospital acquired methicillin-resistant, vancomycin resistant Staphylococcus aureus VRS2 after 24 hrs; format: functional; conditions: VRS2, 24 h
Staphylococcus aureus [41] = experiment: Antimicrobial activity against linezolid-susceptible Staphylococcus aureus ATCC 33591 infected in THP1 cells assessed as log reduction in bacterial count after 24 hrs; format: functional, THP-1; summary of the method: as §1
Staphylococcus aureus [42] = experiment: Bacteriostatic activity against linezolid-susceptible Staphylococcus aureus NRS18 infected in THP1 cells after 24 hrs; format: functional, THP-1; summary of the method: as §2
Staphylococcus aureus [43] = experiment: Antimicrobial activity against linezolid-susceptible Staphylococcus aureus SA238 infected in THP1 cells assessed as log reduction in bacterial count after 24 hrs; format: functional, THP-1; summary of the method: as §1
Staphylococcus aureus [44] = experiment: Antimicrobial activity against linezolid resistant methicillin-susceptible Staphylococcus aureus SA040L after 24 hrs; format: functional
[45] = tested on: Staphylococcus epidermidis; experiment: Bacteriostatic activity against Staphylococcus epidermidis infected in THP1 cells after 24 hrs; format: functional, THP-1; summary of the method: as §1
Staphylococcus aureus [46] = experiment: Antimicrobial activity against linezolid-resistant Staphylococcus aureus SA040L infected in THP1 cells assessed as log reduction in bacterial count after 24 hrs; format: functional, THP-1; summary of the method: as §1

## CC(=O)NC[C@H]1CN(c2ccc(N3CCOCC3)c(F)c2)C(=O)O1 [LINEZOLID]
Staphylococcus aureus [1]
  log10cfu: 0.27
[2]
  MIC: 1 µg/mL (≈ 2.96 µM)
Staphylococcus aureus [3]
  EC50: 2.78 µg/mL (≈ 8.24 µM)
Listeria monocytogenes [4]
  EC50: 0.62 µg/mL (≈ 1.84 µM)
Staphylococcus aureus [5]
  EC50: 0.84 µg/mL (≈ 2.49 µM)
Staphylococcus aureus [6]
  EC50: 0.63 µg/mL (≈ 1.87 µM)
Staphylococcus aureus [7]
  MIC: 1 µg/mL (≈ 2.96 µM)
Staphylococcus aureus [8]
  log10cfu: -0.91
Staphylococcus aureus [9]
  EC50: 0.47 µg/mL (≈ 1.39 µM)
Staphylococcus aureus [10]
  Activity: 4.27 mg/L
Staphylococcus aureus [11]
  MIC: 1 µg/mL (≈ 2.96 µM)
Staphylococcus aureus [12]
  log10cfu: -0.37
Staphylococcus aureus [13]
  Activity: 2.26 mg/L
Legionella pneumophila [14]
  MIC: 4 µg/mL (≈ 11.9 µM)
Staphylococcus aureus [15]
  EC50: 0.4 µg/mL (≈ 1.19 µM)
Staphylococcus aureus [16]
  EC50: 0.7 µg/mL (≈ 2.07 µM)
Staphylococcus aureus [17]
  Activity: 2.95 mg/L
Staphylococcus aureus [18]
  Activity: 4.55 mg/L
Staphylococcus aureus [19]
  log10cfu: -0.69
Staphylococcus aureus [20]
  Activity: 2.3 mg/L
Staphylococcus aureus [21]
  Activity: 1.09 mg/L
Listeria monocytogenes [22]
  Activity: 5.47 mg/L
Staphylococcus aureus [23]
  Activity: 4.27 mg/L
Legionella pneumophila [24]
  EC50: 8.45 µg/mL (≈ 25 µM)
Staphylococcus aureus [25]
  Activity: 4.55 mg/L
Legionella pneumophila [26]
  Activity: 5.14 mg/L
Staphylococcus aureus [27]
  log10cfu: -0.41
Staphylococcus aureus [28]
  EC50: 0.18 µg/mL (≈ 0.534 µM)
Staphylococcus aureus [29]
  Activity: 10.15 mg/L
Staphylococcus aureus [30]
  Activity: >100 mg/L
Staphylococcus aureus [31]
  EC50: 0.7 µg/mL (≈ 2.07 µM)
Staphylococcus aureus [32]
  EC50: 0.63 µg/mL (≈ 1.87 µM)
Staphylococcus aureus [33]
  EC50: 0.35 µg/mL (≈ 1.04 µM)
[34]
  EC50: 2.99 µg/mL (≈ 8.86 µM)
Staphylococcus aureus [35]
  EC50: 0.29 µg/mL (≈ 0.86 µM)
Listeria monocytogenes [36]
  MIC: 1 µg/mL (≈ 2.96 µM)
Staphylococcus aureus [37]
  Activity: 1.59 mg/L
Staphylococcus aureus [38]
  EC50: 0.63 µg/mL (≈ 1.87 µM)
Staphylococcus aureus [39]
  MIC: 16 µg/mL (≈ 47.4 µM)
Staphylococcus aureus [40]
  MIC: 1 µg/mL (≈ 2.96 µM)
Staphylococcus aureus [41]
  log10cfu: -0.39
Staphylococcus aureus [42]
  Activity: 2.77 mg/L
Staphylococcus aureus [43]
  log10cfu: -0.42
Staphylococcus aureus [44]
  MIC: 16 µg/mL (≈ 47.4 µM)
[45]
  Activity: 0.49 mg/L
Staphylococcus aureus [46]
  log10cfu: -0.69
